Reference: ChEMBL document CHEMBL1147606, “Synthesis and cytotoxicity of hydrophobic esters of podophyllotoxins” (Bioorg Med Chem Lett, 2004)

Assays:
Assay type in all cases: functional, cell-based
HT-29 = assay: In vitro cytotoxicity against the HT-29 (human colon carcinoma) neoplastic cell line
Method in brief: (§1)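 In vitro assay adapted from Bergeron's method. P-388 was grown as a suspension culture of a mouse lymphoid neoplasm. A-549, HT-29 and MEL-28 were grown as monolayer cultures. Dose–response curves were constructed, and IC50 values (nM) were calculated from them.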

A549 = assay: In vitro cytotoxicity against the A-549 (human lung carcinoma) neoplastic cell line
SK-MEL-28 = assay: In vitro cytotoxicity against MEL-28 (human malign melanoma) neoplastic cell line; method in brief: as §1
P388 = assay: In vitro cytotoxicity against the P-388 (from DBA/2 mouse) neoplastic cell line; method in brief: as §1

Row | SMILES | IC50 (HT-29; Homo sapiens, HT-29) [nM] | IC50 (A549; Homo sapiens, A549) [nM] | IC50 (SK-MEL-28; Homo sapiens, SK-MEL-28) [nM] | IC50 (P388; Mus musculus, P388) [nM] | IC50 (HT-29; ht-29) [nM] | IC50 (A549; a549) [nM] | IC50 (SK-MEL-28; sk-mel-28) [nM] | IC50 (P388; p388) [nM]
1 | CCCCCCC(=O)O[C@@H]1c2cc3c(cc2[C@@H](c2cc(OC)c(OC)c(OC)c2)[C@H]2C(=O)OC[C@@H]21)OCO3 | 190 | 190 | 190 | 190 | – | – | – | –
2 | COc1cc([C@@H]2c3cc4c(cc3[C@@H](O[C@@H]3O[C@@H]5CO[C@@H](C)O[C@H]5[C@H](O)[C@H]3O)[C@H]3COC(=O)[C@H]23)OCO4)cc(OC)c1O [ETOPOSIDE] | 1700 | – | 850 | 170 | – | – | – | –
3 | COc1cc([C@@H]2c3cc4c(cc3[C@H](OC(=O)/C=C/c3ccccc3)[C@H]3COC(=O)[C@H]23)OCO4)cc(OC)c1OC | 9180 | 9180 | 9180 | 4590 | – | – | – | –
4 | C=CC(=O)O[C@@H]1c2cc3c(cc2[C@@H](c2cc(OC)c(OC)c(OC)c2)[C@@H]2C(=O)OC[C@@H]21)OCO3 | 21 | 21 | 21 | 21 | – | – | – | –
5 | COc1cc([C@@H]2c3cc4c(cc3[C@@H](OC(=O)C3CC5C=CC3C5)[C@H]3COC(=O)[C@H]23)OCO4)cc(OC)c1OC (some centres undefined) | 1120 | 1120 | 1120 | 1120 | – | – | – | –
6 | COc1cc([C@@H]2c3cc4c(cc3[C@@H](O)[C@H]3COC(=O)[C@@H]23)OCO4)cc(OC)c1OC | 24 | 12 | – | 12 | – | – | – | –
7 | C=CC(=O)O[C@H]1c2cc3c(cc2[C@@H](c2cc(OC)c(OC)c(OC)c2)[C@H]2C(=O)OC[C@@H]21)OCO3 | 213 | 213 | 213 | 213 | – | – | – | –
8 | COc1cc([C@@H]2c3cc4c(cc3[C@H](OC(=O)C3CC5C=CC3C5)[C@H]3COC(=O)[C@@H]23)OCO4)cc(OC)c1OC (some centres undefined) | 19 | 19 | 19 | 19 | – | – | – | –
9 | COc1cc([C@@H]2c3cc4c(cc3[C@H](OC(=O)Cc3ccccc3)[C@H]3COC(=O)[C@H]23)OCO4)cc(OC)c1OC | 188 | 188 | 188 | 188 | – | – | – | –
10 | COc1cc([C@@H]2c3cc4c(cc3[C@H](O)[C@H]3COC(=O)[C@H]23)OCO4)cc(OC)c1OC [PODOFILOX] | 2900 | 2900 | – | 2900 | – | – | – | –
11 | COc1cc([C@@H]2c3cc4c(cc3[C@@H](OC(=O)Cc3ccccc3)[C@H]3COC(=O)[C@H]23)OCO4)cc(OC)c1OC | 94 | 94 | 94 | 47 | – | – | – | –
12 | COc1cc([C@@H]2c3cc4c(cc3[C@@H](OC(=O)CC3CC5CCC3C5)[C@H]3COC(=O)[C@H]23)OCO4)cc(OC)c1OC (some centres undefined) | 454 | 454 | 454 | 454 | – | – | – | –
13 | C=CC(=O)O[C@@H]1c2cc3c(cc2[C@@H](c2cc(OC)c(OC)c(OC)c2)[C@H]2C(=O)OC[C@@H]21)OCO3 | 213 | 213 | 213 | 213 | – | – | – | –
14 | COc1cc([C@@H]2c3cc4c(cc3[C@@H](OC(=O)/C=C/c3ccccc3)[C@H]3COC(=O)[C@H]23)OCO4)cc(OC)c1OC | 184 | 184 | 184 | 184 | – | – | – | –
15 | C=CC(=O)O[C@H]1c2cc3c(cc2[C@@H](c2cc(OC)c(OC)c(OC)c2)[C@@H]2C(=O)OC[C@@H]21)OCO3 | 55 | 53 | 53 | 55 | – | – | – | –
16 | COc1cc([C@@H]2c3cc4c(cc3[C@H](O)[C@H]3COC(=O)[C@@H]23)OCO4)cc(OC)c1OC [AXL-1717] | 60 | 60 | – | 60 | – | – | – | –
17 | COc1cc([C@@H]2c3cc4c(cc3[C@H](OC(=O)c3ccccc3)[C@H]3COC(=O)[C@H]23)OCO4)cc(OC)c1OC | 1930 | 1930 | 1930 | 1930 | – | – | – | –
18 | COc1cc([C@@H]2c3cc4c(cc3[C@@H](OC(=O)c3ccccc3)[C@H]3COC(=O)[C@H]23)OCO4)cc(OC)c1OC | 48 | 48 | 48 | 24 | – | – | – | –
19 | COc1cc([C@@H]2c3cc4c(cc3[C@H](OC(=O)C3CC5C=CC3C5)[C@H]3COC(=O)[C@H]23)OCO4)cc(OC)c1OC (some centres undefined) | – | – | – | – | 468 | 468 | 468 | 468
20 | COc1cc([C@@H]2c3cc4c(cc3[C@@H](O)[C@H]3COC(=O)[C@H]23)OCO4)cc(OC)c1OC [EPIPODOPHYLLOTOXIN] | 6000 | 6000 | – | 6000 | – | – | – | –
21 | COc1cc([C@@H]2c3cc4c(cc3C(OC(=O)C3CC5C=CC3C5)[C@H]3COC(=O)C23)OCO4)cc(OC)c1OC (single isomer, unassigned) | – | – | – | – | 4 | 4 | 4 | 5
